Assays:
CCRF-CEM = experiment: Inhibition of human lymphoblastic leukemia (CCRF-CEM) cell growth measured using a modification of the MTT36 colorimetric assay of Mosmann; format: functional, cell-based
GC3/MTK- = experiment: Inhibition of cellular growth in human adenocarcinoma cell line (GC3/M TK) deficient in thymidine kinase; format: functional, cell-based
L1210 [1] = experiment: Inhibition of mouse L1210 (murine leukemia) cell growth measured using a modification of the MTT36 colorimetric assay of Mosmann; format: functional, cell-based
L1210 [2] = experiment: The ratio of IC50 of the inhibitor (assayed in L1210 cells) in presence and absence of thymidine; format: functional, Mus musculus
In short: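 Murine L1210 leukemia cells grown in RPMI-1640 with 5% fetal calf serum and 0.5% DMSO, seeded at 1000 cells/well, over nine 2-fold serial dilutions of compound, with or without 10 μM thymidine replenished daily over 3 days.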

Thymidylate synthase [3] = target: T1, Thymidylate synthase (Homo sapiens, UniProt P04818); experiment: (§1) Inhibition of human Thymidylate synthase
T1 sequence (P04818 whole entry): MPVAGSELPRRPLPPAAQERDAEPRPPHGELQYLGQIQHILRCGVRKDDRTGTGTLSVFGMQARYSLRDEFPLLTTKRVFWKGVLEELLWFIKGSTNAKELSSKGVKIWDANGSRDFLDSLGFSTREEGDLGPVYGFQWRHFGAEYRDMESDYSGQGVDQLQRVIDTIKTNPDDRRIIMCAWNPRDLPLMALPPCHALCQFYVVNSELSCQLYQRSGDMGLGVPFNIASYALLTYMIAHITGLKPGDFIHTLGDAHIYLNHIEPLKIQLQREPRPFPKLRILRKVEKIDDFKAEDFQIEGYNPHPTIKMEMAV

Thymidylate synthase [4] = target: T1, Thymidylate synthase; experiment: as §1; remark: listed apart in the source
Thymidylate synthase [5] = target: T2, Thymidylate synthase (Escherichia coli, UniProt C3SWJ7); experiment: (§2) Inhibition of purified Escherichia coli Thymidylate synthase
T2 sequence (C3SWJ7 whole entry): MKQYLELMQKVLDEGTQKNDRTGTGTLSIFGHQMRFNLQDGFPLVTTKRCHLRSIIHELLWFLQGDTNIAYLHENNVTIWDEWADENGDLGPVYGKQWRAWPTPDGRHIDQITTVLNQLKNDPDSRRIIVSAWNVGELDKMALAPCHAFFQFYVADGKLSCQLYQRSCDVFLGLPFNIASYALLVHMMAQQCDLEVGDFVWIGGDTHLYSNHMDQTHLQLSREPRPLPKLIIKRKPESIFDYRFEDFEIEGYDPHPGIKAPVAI

Thymidylate synthase [6] = target: T2, Thymidylate synthase; experiment: as §2; remark: listed apart in the source
[7] = Partition coefficient (logP); format: physicochemical; conditions: octanol/water
Thymidylate synthase [8] = target: T1, Thymidylate synthase; experiment: Compound was tested for TS activity against human Thymidylate synthase by tight binding kinetics

Row | Structure (SMILES) | IC50 (CCRF-CEM) [nM] | IC50 (GC3/MTK-) [nM] | IC50 (L1210 [1]) [nM] | Thymidine shift (L1210 [2]) | Ki (Thymidylate synthase [3]) [nM] | Ki (Thymidylate synthase [4]) [nM] | Ki (Thymidylate synthase [5]) [nM] | Ki (Thymidylate synthase [6]) [nM] | logP [7] | Ki (Thymidylate synthase [8]) [nM]
1 | Nc1nc(O)c2c(Sc3ccncc3)c(Cl)ccc2n1 | 2100 | 2050 | 1300 | ~14 | 18 | 20 | – | – | – | –
2 | Cc1nc(O)c2c(Sc3cccnc3)c(C)ccc2n1 | > 2500 | > 2500 | > 2500 | – | 1100 | 310 | 9300 | 1700 | – | –
3 | Cc1nc(O)c2c(Sc3ccc([N+](=O)[O-])cc3)c(C)ccc2n1 | 2900 | > 4000 | 3000 | 3.3 | 78 | 56 | 730 | 490 | 3.29 | –
4 | Cc1nc(O)c2c(Sc3ccncc3)cccc2n1 | > 26900 | > 26900 | – | – | – | 960 | 30000 | 10000 | – | –
5 | Cc1nc(O)c2c(Sc3ccnc(C(F)(F)F)c3)c(C)ccc2n1 | – | – | – | – | – | 70 | 540 | 230 | – | –
6 | COc1cc(Sc2c(C)ccc3nc(C)nc(O)c23)ccn1 | – | > 5000 | – | – | 46 | 37 | 710 | 280 | – | –
7 | Cc1nc(O)c2c(Sc3ccccc3)cccc2n1 | > 4200 | – | > 4200 | – | – | > 10000 | – | > 10000 | – | –
8 | COc1ccc2nc(C)nc(O)c2c1Sc1ccncc1 | 26000 | 32000 | 21000 | – | – | – | 3900 | 1500 | – | –
9 | Cc1nc(O)c2c(Sc3ccncc3)c(O)ccc2n1 | > 50000 | > 50000 | > 50000 | 1 | – | 8800 | 190000 | 51000 | – | –
10 | Cc1nc(O)c2c(Sc3ccnnc3)c(C)ccc2n1 | – | > 12500 | – | – | – | 87 | 1100 | 600 | – | –
11 | Cc1nc(O)c2c(Sc3ccc(C(=O)O)cc3)c(C)ccc2n1 | > 50000 | > 50000 | 50000 | >5 | 65 | 141 | – | – | – | –
12 | Cc1nc(O)c2c(Oc3ccccc3)cccc2n1 | > 50000 | – | > 50000 | – | – | > 100000 | – | > 100000 | – | –
13 | Cc1ccc2nc(N)nc(O)c2c1Sc1ccc(C(=O)N[C@H](CCC(=O)O)C(=O)O)cc1 | 520 | 1700 | 2500 | ~8 | – | – | – | – | – | 0.124
14 | Cc1nc(O)c2c(Sc3ccc(C(=O)N[C@H](CCC(=O)O)C(=O)O)cc3)c(C)ccc2n1 | 990 | 4100 | 1050 | >22 | – | – | – | – | – | 1.31
15 | Cc1ccc2nc(N)nc(O)c2c1Sc1ccnnc1 | 880 | 1500 | 1600 | 17.6 | – | 13 | – | – | – | –
16 | Cc1nc(O)c2c(Sc3ccnc(N(C)C)c3)c(C)ccc2n1 | 10500 | 18000 | 4050 | 4.25 | 58 | 80 | – | – | – | –
17 | Cc1cc(Sc2c(C)ccc3nc(C)nc(O)c23)ccn1 | 4200 | 5000 | 4200 | – | 66 | 39 | 530 | 240 | – | –
18 | Cc1nc(O)c2c(Sc3ccncc3)c(C)ccc2n1 | 5200 | 6000 | 3500 | >14 | 58 | 93 | 820 | 500 | 2.16 | –
19 | Cc1ccc2nc(N)nc(O)c2c1Sc1ccnc(N(C)C)c1 | 4900 | 5200 | 1800 | >20 | 50 | 32 | – | – | – | –
20 | Cc1nc(O)c2c(Sc3ccccn3)cccc2n1 | > 50000 | > 50000 | > 50000 | 1 | 190000 | 120000 | > 80000 | > 80000 | – | –
21 | CCc1ccc2nc(C)nc(O)c2c1Sc1ccncc1 | > 10000 | > 10000 | > 10000 | ~10 | 590 | 200 | – | – | – | –
22 | Cc1ccc2nc(N)nc(O)c2c1Sc1ccnc(C(F)(F)F)c1 | > 2000 | > 2000 | 1800 | >5 | 24 | 28 | – | – | – | –
23 | Cc1nc2ccc(C)c(Sc3ccc(S(=O)(=O)c4ccccc4)cc3)c2c(=O)[nH]1 | 2100 | 4500 | 1800 | – | – | – | – | – | 4.67 | –
24 | Cc1ccc2nc(N)[nH]c(=O)c2c1Sc1ccncc1 [NOLATREXED] | 810 | 1000 | 1000 | – | – | – | 140 | 49 | – | –

Source: ChEMBL document CHEMBL1126619, “Design of thymidylate synthase inhibitors using protein crystal structures: the synthesis and biological evaluation of a novel class of 5-substituted quinazolinones” (J Med Chem, 1993)
